Measurements published in ChEMBL document CHEMBL4152188, “Design, synthesis and biological evaluation of C(4) substituted monobactams as antibacterial agents against multidrug-resistant Gram-negative bacteria” (Eur J Med Chem, 2018).
Values after ≈ are worked out from the molar mass of the structure shown. One block for each compound: values may come before it.

Key:
Assay type in all cases: functional
Escherichia coli [1] = assay: Antibacterial activity against extended-spectrum beta-lactamase producing Escherichia coli isolate 212648 after 18 hrs by CLSI broth microdilution method; settings: isolate 212648, 18 h
Escherichia coli [2] = assay: Antibacterial activity against Escherichia coli isolate 210737 after 18 hrs by CLSI broth microdilution method; settings: isolate 210737, 18 h
Escherichia coli [3] = assay: Antibacterial activity against extended-spectrum beta-lactamase producing Escherichia coli isolate 208687 after 18 hrs by CLSI broth microdilution method; settings: isolate 208687, 18 h
Escherichia coli [4] = assay: Antibacterial activity against extended-spectrum beta-lactamase producing Escherichia coli isolate 208687 after 18 hrs in presence of BPL by CLSI broth microdilution method; settings: isolate 208687, 18 h
Outline: (§1)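 CLSI broth microdilution against clinical isolates (ESBL E. coli, KPC-2 MDR K. pneumoniae, IMP-4 MDR P. aeruginosa; five per species). Iron limitation: Mueller-Hinton broth supplemented with 16 mg/liter 2,2'-bipyridyl to complex iron and induce iron uptake systems. Read-out: MIC.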

Escherichia coli [5] = assay: Antibacterial activity against Escherichia coli isolate 210737 after 18 hrs in presence of BPL by CLSI broth microdilution method; settings: isolate 210737, 18 h; outline: as §1
Escherichia coli [6] = assay: Antibacterial activity against extended-spectrum beta-lactamase producing Escherichia coli isolate 212648 after 18 hrs in presence of BPL by CLSI broth microdilution method; settings: isolate 212648, 18 h; outline: as §1
Escherichia coli [7] = assay: Antibacterial activity against extended-spectrum beta-lactamase producing Escherichia coli isolate 209285 after 18 hrs by CLSI broth microdilution method; settings: isolate 209285, 18 h
Escherichia coli [8] = assay: Antibacterial activity against extended-spectrum beta-lactamase producing Escherichia coli isolate 209285 after 18 hrs in presence of BPL by CLSI broth microdilution method; settings: isolate 209285, 18 h; outline: as §1
Escherichia coli [9] = assay: Antibacterial activity against extended-spectrum beta-lactamase producing Escherichia coli isolate 106342 after 18 hrs by CLSI broth microdilution method; settings: isolate 106342, 18 h
Escherichia coli [10] = assay: Antibacterial activity against extended-spectrum beta-lactamase producing Escherichia coli isolate 106342 after 18 hrs in presence of BPL by CLSI broth microdilution method; settings: isolate 106342, 18 h; outline: as §1
Klebsiella pneumoniae [11] = assay: Antibacterial activity against KPC-2 producing Klebsiella pneumoniae isolate 212423 after 18 hrs by CLSI broth microdilution method; settings: isolate 212423, 18 h
Klebsiella pneumoniae [12] = assay: Antibacterial activity against KPC-2 producing Klebsiella pneumoniae isolate 212423 after 18 hrs in presence of BPL by CLSI broth microdilution method; settings: isolate 212423, 18 h; outline: as §1
Klebsiella pneumoniae [13] = assay: Selectivity index, ratio of MIC for against KPC-2 producing Klebsiella pneumoniae isolate 212423 to MIC for against KPC-2 producing Klebsiella pneumoniae isolate 212423 in presence of BPL
Klebsiella pneumoniae [14] = assay: Antibacterial activity against KPC-2 producing Klebsiella pneumoniae isolate 209632 after 18 hrs by CLSI broth microdilution method; settings: isolate 209632, 18 h
Klebsiella pneumoniae [15] = assay: Antibacterial activity against KPC-2 producing Klebsiella pneumoniae isolate 209632 after 18 hrs in presence of BPL by CLSI broth microdilution method; settings: isolate 209632, 18 h; outline: as §1
Klebsiella pneumoniae [16] = assay: Selectivity index, ratio of MIC for against KPC-2 producing Klebsiella pneumoniae isolate 209632 to MIC for against KPC-2 producing Klebsiella pneumoniae isolate 209632 in presence of BPL
Klebsiella pneumoniae [17] = assay: Antibacterial activity against KPC-2 producing Klebsiella pneumoniae isolate 209735 after 18 hrs by CLSI broth microdilution method; settings: isolate 209735, 18 h
Klebsiella pneumoniae [18] = assay: Antibacterial activity against KPC-2 producing Klebsiella pneumoniae isolate 209735 after 18 hrs in presence of BPL by CLSI broth microdilution method; settings: isolate 209735, 18 h; outline: as §1
Klebsiella pneumoniae [19] = assay: Selectivity index, ratio of MIC for against KPC-2 producing Klebsiella pneumoniae isolate 209735 to MIC for against KPC-2 producing Klebsiella pneumoniae isolate 209735 in presence of BPL
Klebsiella pneumoniae [20] = assay: Antibacterial activity against KPC-2 producing Klebsiella pneumoniae isolate 212232 after 18 hrs by CLSI broth microdilution method; settings: isolate 212232, 18 h
Klebsiella pneumoniae [21] = assay: Antibacterial activity against KPC-2 producing Klebsiella pneumoniae isolate 212232 after 18 hrs in presence of BPL by CLSI broth microdilution method; settings: isolate 212232, 18 h; outline: as §1
Klebsiella pneumoniae [22] = assay: Selectivity index, ratio of MIC for against KPC-2 producing Klebsiella pneumoniae isolate 212232 to MIC for against KPC-2 producing Klebsiella pneumoniae isolate 212232 in presence of BPL
Klebsiella pneumoniae [23] = assay: Antibacterial activity against KPC-2 producing Klebsiella pneumoniae isolate 212229 after 18 hrs by CLSI broth microdilution method; settings: isolate 212229, 18 h
Klebsiella pneumoniae [24] = assay: Antibacterial activity against KPC-2 producing Klebsiella pneumoniae isolate 212229 after 18 hrs in presence of BPL by CLSI broth microdilution method; settings: isolate 212229, 18 h; outline: as §1
Klebsiella pneumoniae [25] = assay: Selectivity index, ratio of MIC for against KPC-2 producing Klebsiella pneumoniae isolate 212229 to MIC for against KPC-2 producing Klebsiella pneumoniae isolate 212229 in presence of BPL
Pseudomonas aeruginosa [26] = assay: Antibacterial activity against IMP-4 producing Pseudomonas aeruginosa isolate 212886 after 18 hrs by CLSI broth microdilution method; settings: isolate 212886, 18 h
Pseudomonas aeruginosa [27] = assay: Antibacterial activity against IMP-4 producing Pseudomonas aeruginosa isolate 212886 after 18 hrs in presence of BPL by CLSI broth microdilution method; settings: isolate 212886, 18 h; outline: as §1
Pseudomonas aeruginosa [28] = assay: Antibacterial activity against IMP-4 producing Pseudomonas aeruginosa isolate 209471 after 18 hrs by CLSI broth microdilution method; settings: isolate 209471, 18 h
Pseudomonas aeruginosa [29] = assay: Antibacterial activity against IMP-4 producing Pseudomonas aeruginosa isolate 209471 after 18 hrs in presence of BPL by CLSI broth microdilution method; settings: isolate 209471, 18 h; outline: as §1
Pseudomonas aeruginosa [30] = assay: Antibacterial activity against IMP-4 producing Pseudomonas aeruginosa isolate 208247 after 18 hrs by CLSI broth microdilution method; settings: isolate 208247, 18 h
Pseudomonas aeruginosa [31] = assay: Antibacterial activity against IMP-4 producing Pseudomonas aeruginosa isolate 208247 after 18 hrs in presence of BPL by CLSI broth microdilution method; settings: isolate 208247, 18 h; outline: as §1
Pseudomonas aeruginosa [32] = assay: Antibacterial activity against IMP-4 producing Pseudomonas aeruginosa isolate 209321 after 18 hrs by CLSI broth microdilution method; settings: isolate 209321, 18 h
Pseudomonas aeruginosa [33] = assay: Antibacterial activity against IMP-4 producing Pseudomonas aeruginosa isolate 209321 after 18 hrs in presence of BPL by CLSI broth microdilution method; settings: isolate 209321, 18 h; outline: as §1
Pseudomonas aeruginosa [34] = assay: Antibacterial activity against IMP-4 producing Pseudomonas aeruginosa isolate 207272 after 18 hrs by CLSI broth microdilution method; settings: isolate 207272, 18 h
Pseudomonas aeruginosa [35] = assay: Antibacterial activity against IMP-4 producing Pseudomonas aeruginosa isolate 207272 after 18 hrs in presence of BPL by CLSI broth microdilution method; settings: isolate 207272, 18 h; outline: as §1
Escherichia coli [36] = assay: Selectivity index, ratio of MIC for against extended-spectrum beta-lactamase producing Escherichia coli isolate 208687 to MIC for extended-spectrum beta-lactamase producing Escherichia coli isolate 208687 in presence of BPL
Escherichia coli [37] = assay: Selectivity index, ratio of MIC for against Escherichia coli isolate 210737 to MIC for Escherichia coli isolate 210737 in presence of BPL
Escherichia coli [38] = assay: Selectivity index, ratio of MIC for against extended-spectrum beta-lactamase producing Escherichia coli isolate 212648 to MIC for extended-spectrum beta-lactamase producing Escherichia coli isolate 212648 in presence of BPL
Escherichia coli [39] = assay: Selectivity index, ratio of MIC for against extended-spectrum beta-lactamase producing Escherichia coli isolate 209285 to MIC for extended-spectrum beta-lactamase producing Escherichia coli isolate 209285 in presence of BPL
Escherichia coli [40] = assay: Selectivity index, ratio of MIC for against extended-spectrum beta-lactamase producing Escherichia coli isolate 106342 to MIC for extended-spectrum beta-lactamase producing Escherichia coli isolate 106342 in presence of BPL
Pseudomonas aeruginosa [41] = assay: Selectivity index, ratio of MIC for against IMP-4 producing Pseudomonas aeruginosa isolate 209471 to MIC for against IMP-4 producing Pseudomonas aeruginosa isolate 209471 in presence of BPL
Pseudomonas aeruginosa [42] = assay: Selectivity index, ratio of MIC for against IMP-4 producing Pseudomonas aeruginosa isolate 208247 to MIC for against IMP-4 producing Pseudomonas aeruginosa isolate 208247 in presence of BPL
Pseudomonas aeruginosa [43] = assay: Selectivity index, ratio of MIC for against IMP-4 producing Pseudomonas aeruginosa isolate 207272 to MIC for against IMP-4 producing Pseudomonas aeruginosa isolate 207272 in presence of BPL

MIC (Escherichia coli [1]): > 64 µg/mL | MIC (Escherichia coli [2]): > 64 µg/mL | MIC (Escherichia coli [3]): > 64 µg/mL | MIC (Escherichia coli [4]): > 64 µg/mL | MIC (Escherichia coli [5]): > 64 µg/mL | MIC (Escherichia coli [6]): > 64 µg/mL | MIC (Escherichia coli [7]): > 64 µg/mL | MIC (Escherichia coli [8]): > 64 µg/mL | MIC (Escherichia coli [9]): > 64 µg/mL | MIC (Escherichia coli [10]): > 64 µg/mL | MIC (Klebsiella pneumoniae [11]): > 64 µg/mL | MIC (Klebsiella pneumoniae [12]): > 64 µg/mL | MIC (Klebsiella pneumoniae [14]): > 64 µg/mL | MIC (Klebsiella pneumoniae [15]): > 64 µg/mL | MIC (Klebsiella pneumoniae [17]): > 64 µg/mL | MIC (Klebsiella pneumoniae [18]): > 64 µg/mL | MIC (Klebsiella pneumoniae [20]): 32 µg/mL (≈ 55.1 µM) | MIC (Klebsiella pneumoniae [21]): 4 µg/mL | MIC (Klebsiella pneumoniae [23]): > 64 µg/mL | MIC (Klebsiella pneumoniae [24]): > 64 µg/mL | MIC (Pseudomonas aeruginosa [26]): > 64 µg/mL | MIC (Pseudomonas aeruginosa [27]): > 64 µg/mL | MIC (Pseudomonas aeruginosa [28]): > 64 µg/mL | MIC (Pseudomonas aeruginosa [29]): > 64 µg/mL | MIC (Pseudomonas aeruginosa [30]): > 64 µg/mL | MIC (Pseudomonas aeruginosa [31]): 64 µg/mL | MIC (Pseudomonas aeruginosa [32]): > 64 µg/mL | MIC (Pseudomonas aeruginosa [33]): > 64 µg/mL | MIC (Pseudomonas aeruginosa [34]): > 64 µg/mL | MIC (Pseudomonas aeruginosa [35]): > 64 µg/mL
Structure (SMILES): CC(C)C(O/N=C(\C(=O)NC1C(=O)N(S(=O)(=O)O)C1(CF)CF)c1csc(N)n1)c1cc(=O)c(O)cn1O (stereo not drawn)
Selectivity Index (Klebsiella pneumoniae [13]): 8 | Selectivity Index (Klebsiella pneumoniae [16]): 8 | Selectivity Index (Klebsiella pneumoniae [19]): 8 | Selectivity Index (Klebsiella pneumoniae [22]): 8 | Selectivity Index (Klebsiella pneumoniae [25]): 8

MIC (Escherichia coli [1]): 2 µg/mL (≈ 2.94 µM) | MIC (Escherichia coli [2]): 1 µg/mL (≈ 1.47 µM) | MIC (Escherichia coli [3]): 4 µg/mL (≈ 5.88 µM) | MIC (Escherichia coli [4]): 1 µg/mL | MIC (Escherichia coli [5]): 0.5 µg/mL | MIC (Escherichia coli [6]): 1 µg/mL | MIC (Escherichia coli [7]): 4 µg/mL (≈ 5.88 µM) | MIC (Escherichia coli [8]): 2 µg/mL | MIC (Escherichia coli [9]): 2 µg/mL (≈ 2.94 µM) | MIC (Escherichia coli [10]): 1 µg/mL | MIC (Klebsiella pneumoniae [11]): 4 µg/mL (≈ 5.88 µM) | MIC (Klebsiella pneumoniae [12]): 2 µg/mL | MIC (Klebsiella pneumoniae [14]): 2 µg/mL (≈ 2.94 µM) | MIC (Klebsiella pneumoniae [15]): 2 µg/mL | MIC (Klebsiella pneumoniae [17]): 4 µg/mL (≈ 5.88 µM) | MIC (Klebsiella pneumoniae [18]): 2 µg/mL | MIC (Klebsiella pneumoniae [20]): 4 µg/mL (≈ 5.88 µM) | MIC (Klebsiella pneumoniae [21]): 0.5 µg/mL | MIC (Klebsiella pneumoniae [23]): 2 µg/mL (≈ 2.94 µM) | MIC (Klebsiella pneumoniae [24]): 1 µg/mL | MIC (Pseudomonas aeruginosa [26]): > 64 µg/mL | MIC (Pseudomonas aeruginosa [27]): > 64 µg/mL | MIC (Pseudomonas aeruginosa [28]): 64 µg/mL (≈ 94.2 µM) | MIC (Pseudomonas aeruginosa [29]): 64 µg/mL | MIC (Pseudomonas aeruginosa [30]): 64 µg/mL (≈ 94.2 µM) | MIC (Pseudomonas aeruginosa [31]): 64 µg/mL | MIC (Pseudomonas aeruginosa [32]): > 64 µg/mL | MIC (Pseudomonas aeruginosa [33]): > 64 µg/mL | MIC (Pseudomonas aeruginosa [34]): 64 µg/mL (≈ 94.2 µM) | MIC (Pseudomonas aeruginosa [35]): 64 µg/mL
Structure (SMILES): CC(C)C(O/N=C(\C(=O)N[C@@H]1C(=O)N(S(=O)(=O)O)[C@@H]1CSc1nc2ccccc2o1)c1csc(N)n1)c1cc(=O)c(O)cn1O (stereo partly drawn)
Selectivity Index (Escherichia coli [36]): 4 | Selectivity Index (Escherichia coli [37]): 2 | Selectivity Index (Escherichia coli [38]): 2 | Selectivity Index (Escherichia coli [39]): 2 | Selectivity Index (Escherichia coli [40]): 2 | Selectivity Index (Klebsiella pneumoniae [13]): 2 | Selectivity Index (Klebsiella pneumoniae [16]): 1 | Selectivity Index (Klebsiella pneumoniae [19]): 2 | Selectivity Index (Klebsiella pneumoniae [22]): 8 | Selectivity Index (Klebsiella pneumoniae [25]): 2 | Selectivity Index (Pseudomonas aeruginosa [41]): 1 | Selectivity Index (Pseudomonas aeruginosa [42]): 1 | Selectivity Index (Pseudomonas aeruginosa [43]): 1
